Experimental findings from ChEMBL document CHEMBL1240461, “Regioselective synthesis and molecular modeling study of vasorelaxant active 7,9-dioxa-1,2-diaza-spiro[4.5]dec-2-ene-6,10-diones” (Eur J Med Chem, 2010) are described below.

The subject of the assay is Aorta. Kind of assay: Vasorelaxant activity in Wistar rat thoracic aortic ring assessed as inhibition of norepinephrine hydrochloride-induced contraction. It counts as functional, tissue-based. The essentials: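 Isolated thoracic aortic rings from male Wistar rats, stabilised at 2 g resting tension for 2 h. Controls used DMSO alone at matching concentrations. IC50 is the concentration giving 50% reduction of maximal norepinephrine contracture, from a best-fit line.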
For the compound `CN(C)c1ccc(C2C(c3ccccc3)=NN(c3cccc(Cl)c3)C23C(=O)OC(C)(C)OC3=O)cc1` (stereo unspecified), the IC50 (usually the midpoint of a concentration-inhibition curve) was determined as 430 µM.

In the case of `COc1ccc(C2C(c3ccccc3)=NN(c3cccc(Cl)c3)C23C(=O)OC(C)(C)OC3=O)cc1` (stereo unspecified), the IC50 was determined as 325 µM.

Consider `CC1(C)OC(=O)C2(C(=O)O1)C(c1ccc(F)cc1)C(c1ccccc1)=NN2c1cccc(Cl)c1` (stereo unspecified), for which the IC50 turned out to be 643 µM.

Consider `COc1ccc(C2C(c3ccccc3)=NN(c3ccccc3)C23C(=O)OC(C)(C)OC3=O)cc1` (stereo unspecified), for which the IC50 was 500 µM.

Consider `Cc1ccc(C2C(c3ccccc3)=NN(c3ccccc3)C23C(=O)OC(C)(C)OC3=O)o1` (stereo unspecified), for which the IC50 was 719 µM.

Regarding `CC1(C)OC(=O)C2(C(=O)O1)C(c1ccc(Cl)cc1)C(c1ccccc1)=NN2c1cccc(Cl)c1` (stereo unspecified), the IC50 is 448 µM.

As for `CC1(C)OC(=O)C2(C(=O)O1)C(c1ccc(F)cc1)C(c1ccccc1)=NN2c1ccccc1` (stereo unspecified), the IC50 was 1470 µM.

Turning to `CC1(C)OC(=O)C2(C(=O)O1)C(c1cccs1)C(c1ccccc1)=NN2c1cccc(Cl)c1` (stereo unspecified), the IC50 was determined as 321 µM.

For the compound `CC1(C)OC(=O)C2(C(=O)O1)C(c1ccc(Cl)cc1)C(c1ccccc1)=NN2c1ccccc1` (stereo unspecified), the IC50 turned out to be 590 µM.

For the compound `CC1(C)OC(=O)C2(C(=O)O1)C(c1cccs1)C(c1ccccc1)=NN2c1ccccc1` (stereo unspecified), the IC50 was 585 µM.

On to `Cc1ccc(C2C(c3ccccc3)=NN(c3cccc(Cl)c3)C23C(=O)OC(C)(C)OC3=O)o1` (stereo unspecified), for which the IC50 came to 729 µM.
